Type in all cases: functional
Assay [1] relates to Candida albicans. Kind of assay: Tested for minimum inhibitory concentration against Candida albicans 124 (Candida albicans) at pH of 4.5. Put shortly:
(§1)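 Broth microdilution in malt extract broth, initial pH 4.5 or 6.5, with 1×10^3 CFU per 0.2 mL well of thawed stored cultures. Compound stocks were made in 5% DMSO/0.2% Tween 80 and diluted to final 0.05–100 μg/mL. Plates were incubated 48 h at 30 °C and read macroscopically. MIC was the lowest concentration with no detectable growth. Vehicle-only wells served as controls.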

The subject of assay [2] is Candida albicans. The experiment in a line: Tested for minimum inhibitory concentration against Candida albicans 124 (Candida albicans) at pH of 6.5. Put shortly:
as §1

Assay [3] has as its system Meyerozyma guilliermondii. Kind of assay: Tested for minimum inhibitory concentration against Candida guilliermondii 80 (C.g) at pH of 6.5. The procedure, abridged:
as §1

Assay [4] has as its system Meyerozyma guilliermondii. Kind of assay: Tested for minimum inhibitory concentration against Candida guilliermondii 80 (C.g) at pH of 4.5. Put shortly: as §1
For assay [5], the system named is Pichia kudriavzevii. Kind of assay: Tested for minimum inhibitory concentration against Candida krusei 132 (C.k) at pH of 4.5. Put shortly: as §1
Assay [6] deals with Pichia kudriavzevii. The experiment in a line: Tested for minimum inhibitory concentration against Candida krusei 132 (C.k) at pH of 6.5. Put shortly:
as §1

For assay [7], the system named is Candida tropicalis. Kind of assay: Tested for minimum inhibitory concentration against Candida tropicalis 43 (C.t) at pH of 4.5. The procedure, abridged: as §1
Assay [8] concerns Candida tropicalis. Kind of assay: Tested for minimum inhibitory concentration against Candida tropicalis 43 (C.t) at pH of 6.5. The procedure, abridged: as §1

Structures are written as SMILES. Converted amounts (≈) assume the structure as drawn.

Take `CC[C@@H](C)[C@H]1C(=O)NCC(=O)N(C)[C@@H](C(C)C)C(=O)N[C@@H](Cc2ccc(OC)cc2)C(=O)N[C@H](C)C(=O)N2CCCC[C@H]2C(=O)N(C)[C@@H](C(C)C)C(=O)N[C@@H](C(C)C)C(=O)N(C)[C@@H](CC(=O)O)C(=O)N(C)[C@@H]([C@@H](C)CC)C(=O)N1C`: the MIC (commonly the lowest concentration found to suppress growth) in the assay with Candida albicans [1] is 25 µg/mL (≈ 22.2 µM); against Candida albicans [2], 100 µg/mL (≈ 88.9 µM); in assay [3], more than 100 µg/mL; in assay [4], more than 100 µg/mL; with Pichia kudriavzevii [5] it was more than 100 µg/mL; in the assay on Pichia kudriavzevii [6] it was more than 100 µg/mL. Further, the minimum inhibitory concentration (MIC) against Candida tropicalis [7] and in the assay with Candida tropicalis [8] was more than 100 µg/mL throughout.

`CC[C@H](C)[C@H]1C(=O)NCC(=O)N(C)[C@@H](C(C)C)C(=O)N[C@@H](Cc2ccc(OC)cc2)C(=O)N[C@@H](C)C(=O)N[C@H](C)C(=O)N2CCCC[C@H]2C(=O)N(C)[C@@H](C(C)C)C(=O)N[C@@H](C(C)C)C(=O)N(C)[C@@H](CC(=O)O)C(=O)N(C)[C@@H]([C@@H](C)CC)C(=O)N1C`: the MIC with Candida albicans [1] was 12.5 µg/mL (≈ 10.4 µM); against Candida albicans [2] it was more than 100 µg/mL; in assay [3] it was more than 100 µg/mL; in assay [4], 50 µg/mL (≈ 41.8 µM); in the assay with Pichia kudriavzevii [5], more than 100 µg/mL; against Pichia kudriavzevii [6], more than 100 µg/mL. The figures for the MIC against Candida tropicalis [7] and in the assay on Candida tropicalis [8] were 100 µg/mL (≈ 83.6 µM) and more than 100 µg/mL, respectively.

Take `CC[C@@H](C)[C@H]1C(=O)NCC(=O)N(C)[C@@H](C(C)C)C(=O)N[C@@H](Cc2ccc(OC)cc2)C(=O)O[C@H](C)C(=O)N2CCCC[C@H]2C(=O)N(C)[C@@H](C(C)C)C(=O)N[C@@H](C(C)C)C(=O)N(C)[C@@H](CCOC(=O)CCC(=O)O)C(=O)N(C)[C@@H]([C@@H](C)CC)C(=O)N1C`: the MIC (in the assay with Candida albicans [1]; with Candida albicans [2]; in assay [3]; in assay [4]; against Pichia kudriavzevii [5]; with Pichia kudriavzevii [6]) was more than 100 µg/mL throughout. Besides, the MIC in the assay on Candida tropicalis [7] and in the assay with Candida tropicalis [8] was more than 100 µg/mL throughout.

In the case of `CC[C@@H](C)[C@H]1C(=O)NCC(=O)N(C)[C@@H](C(C)C)C(=O)N[C@@H](Cc2ccc(OCc3ccc(Br)cc3)cc2)C(=O)O[C@H](C)C(=O)N2CCCC[C@H]2C(=O)N(C)[C@@H](C(C)C)C(=O)N[C@@H](C(C)C)C(=O)N(C)[C@@H](CC(=O)O)C(=O)N(C)[C@@H]([C@@H](C)CC)C(=O)N1C`, the MIC (with Candida albicans [1]; against Candida albicans [2]; in assay [3]; in assay [4]; in the assay with Pichia kudriavzevii [5]; against Pichia kudriavzevii [6]) was more than 100 µg/mL throughout. Besides, the MIC with Candida tropicalis [7] and against Candida tropicalis [8] was more than 100 µg/mL each time.

Turning to `CC[C@@H](C)[C@H]1C(=O)NCC(=O)N(C)[C@@H](C(C)C)C(=O)N[C@@H](Cc2ccc(OC)cc2)C(=O)O[C@@H](C)C(=O)N2CCCC[C@H]2C(=O)N(C)[C@@H](C(C)C)C(=O)N[C@@H](C(C)C)C(=O)N(C)[C@@H](CC(=O)O)C(=O)N(C)[C@@H]([C@@H](C)CC)C(=O)N1C`, the MIC against Candida albicans [1] was 3.13 µg/mL (≈ 2.78 µM); in the assay on Candida albicans [2], 12.5 µg/mL (≈ 11.1 µM); in assay [3] it was 100 µg/mL (≈ 88.8 µM); in assay [4] it was 12.5 µg/mL (≈ 11.1 µM); with Pichia kudriavzevii [5], 25 µg/mL (≈ 22.2 µM); in the assay with Pichia kudriavzevii [6] it was 50 µg/mL (≈ 44.4 µM). Besides, the values for the MIC against Candida tropicalis [7] and against Candida tropicalis [8] were 6.25 µg/mL (≈ 5.55 µM) and 25 µg/mL (≈ 22.2 µM), respectively.

On to `CC[C@H](C)[C@H]1C(=O)NCC(=O)N(C)[C@@H](C(C)C)C(=O)N[C@@H](Cc2ccc(OC)cc2)C(=O)N[C@@H](C)C(=O)N[C@H](C)C(=O)N2CCCC[C@H]2C(=O)N(C)[C@@H](C(C)C)C(=O)N[C@@H](C(C)C)C(=O)N(C)[C@@H](CC(=O)OC(C)(C)C)C(=O)N(C)[C@@H]([C@@H](C)CC)C(=O)N1C`, for which the MIC (with Candida albicans [1]; in assay [4]; with Pichia kudriavzevii [5]; against Candida tropicalis [7]) was more than 100 µg/mL throughout.

(Values after ChEMBL document CHEMBL1127799, “Derivatives of a novel cyclopeptolide. 1. Synthesis, antifungal activity, and structure-activity relationships” (1994).)
